Measured values published in paper PMC3180826 (ACS chemical neuroscience, 2010).
Substitutions are numbered along the chain they refer to. Values joined by “and” are separate entries in the source; they are usually repeats but may differ in a detail not shown here. Equal values may be shown once.

What was measured:
[1] = target: T1, rM1 receptor (Rattus norvegicus, UniProt P08482); assay: Calcium mobilization assay, CHO-K1 cells stably expressing rM1; type: cell-based
T1 sequence (P08482 1-460): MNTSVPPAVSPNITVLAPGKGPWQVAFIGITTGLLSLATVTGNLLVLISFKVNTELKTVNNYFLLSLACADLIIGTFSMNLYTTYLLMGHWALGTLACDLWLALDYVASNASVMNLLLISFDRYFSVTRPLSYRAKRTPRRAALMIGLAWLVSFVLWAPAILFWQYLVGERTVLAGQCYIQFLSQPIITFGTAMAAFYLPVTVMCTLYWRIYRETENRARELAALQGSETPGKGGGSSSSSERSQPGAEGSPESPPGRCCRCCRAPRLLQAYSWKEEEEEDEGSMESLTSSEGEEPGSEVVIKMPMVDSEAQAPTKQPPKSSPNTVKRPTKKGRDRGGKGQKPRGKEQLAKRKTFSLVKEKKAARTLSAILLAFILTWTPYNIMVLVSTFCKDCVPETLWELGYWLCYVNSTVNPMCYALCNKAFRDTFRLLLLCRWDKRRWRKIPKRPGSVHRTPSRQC

[2] = target: T2, M2 (Homo sapiens, UniProt P08172); assay: [3H]-NMS competition binding, M2 CHO membranes; conditions: concentrations well above those required to fully activate M1
T2 sequence (P08172 1-466): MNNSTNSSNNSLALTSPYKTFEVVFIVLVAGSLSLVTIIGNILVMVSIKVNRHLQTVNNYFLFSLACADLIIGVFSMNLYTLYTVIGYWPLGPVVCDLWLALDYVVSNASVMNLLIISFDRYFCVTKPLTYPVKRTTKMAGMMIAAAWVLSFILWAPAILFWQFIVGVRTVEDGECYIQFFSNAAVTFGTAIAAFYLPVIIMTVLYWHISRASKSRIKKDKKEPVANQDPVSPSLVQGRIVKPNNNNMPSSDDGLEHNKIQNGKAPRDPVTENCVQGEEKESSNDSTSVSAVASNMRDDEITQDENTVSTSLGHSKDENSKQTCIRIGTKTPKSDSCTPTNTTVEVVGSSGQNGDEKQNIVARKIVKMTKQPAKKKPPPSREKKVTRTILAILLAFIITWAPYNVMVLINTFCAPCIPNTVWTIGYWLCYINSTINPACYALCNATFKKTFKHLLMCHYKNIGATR

[3] = target: M3 (Homo sapiens, UniProt P20309); assay: [3H]-NMS competition binding, M3 CHO membranes; conditions: concentrations well above those required to fully activate M1
Chain of M3 (P20309 whole entry): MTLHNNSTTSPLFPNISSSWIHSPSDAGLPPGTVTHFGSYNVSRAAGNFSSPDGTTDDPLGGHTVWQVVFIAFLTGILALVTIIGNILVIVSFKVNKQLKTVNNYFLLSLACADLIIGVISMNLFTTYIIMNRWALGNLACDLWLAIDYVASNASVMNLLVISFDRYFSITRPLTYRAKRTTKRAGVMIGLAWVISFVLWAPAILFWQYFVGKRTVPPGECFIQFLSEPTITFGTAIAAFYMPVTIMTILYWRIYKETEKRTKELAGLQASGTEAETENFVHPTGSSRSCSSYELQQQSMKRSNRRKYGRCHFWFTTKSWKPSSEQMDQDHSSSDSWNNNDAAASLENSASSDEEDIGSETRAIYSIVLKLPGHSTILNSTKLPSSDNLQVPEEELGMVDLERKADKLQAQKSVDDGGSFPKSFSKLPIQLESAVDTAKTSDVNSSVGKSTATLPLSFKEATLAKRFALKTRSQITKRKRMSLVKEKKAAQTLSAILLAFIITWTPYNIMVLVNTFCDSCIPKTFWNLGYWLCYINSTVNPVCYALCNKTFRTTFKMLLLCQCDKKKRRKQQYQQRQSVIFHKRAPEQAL

[4] = target: T3, rM1 K392D/E397V/E401H (Rattus norvegicus, UniProt P08482, E397V/E401H/K392D); assay: Calcium mobilization, transiently transfected rM1 triple mutant CHO cells; type: cell-based; conditions: compared with wt rM1
T3 sequence (P08482 1-460 K392D/E397V/E401H): T1 sequence (P08482 1-460) with K392D, E397V, E401H
Outline: (§1)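 CHO-K1 cells were transiently transfected overnight at 37 °C with 10 μg of mutant rat M1 cDNA in pcDNA3.1+ using Fugene 6, then plated for the calcium assay. They were loaded with 2 μM Fluo-4 AM for 1 h at 37 °C in HEPES/probenecid-buffered HBSS, pH 7.4. Test compound dose–response series were added at 19 s. Calcium mobilization was measured as fluorescence increase over basal.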

[5] = target: T4, rM1 E397V (Rattus norvegicus, UniProt P08482, E397V); assay: Calcium mobilization, rM1 E397V mutant CHO-K1 cells; type: cell-based; conditions: compared with wt rM1
T4 sequence (P08482 1-460 E397V): T1 sequence (P08482 1-460) with E397V
Outline: as §1

## CCOC(=O)N1CCC(NCCNC(=O)c2ccccc2)CC1 [VU0184670, ethyl 4-(2-benzamidoethylamino)piperidine-1-carboxylate]
[1]
  EC50: 152 nM
[1]; rM1 CHO-K1, calcium mobilization
  ACh Max efficacy: 85 % ACh Max and 85.01 % ACh Max
[1]; rM1 cells, fixed increasing concentrations of atropine
  Schild analysis: shift of dose-response curve with increasing atropine: rightward shift with diminished efficacy
[2]
  reduction of [3H]-NMS binding to M2: did not reduce
[3]
  reduction of [3H]-NMS binding to M3: did not reduce
[4]
  functional response at K392D/E397V/E401H triple mutant: almost completely ablated
[5]
  functional activity at E397V mutant: mild reduction in potency and efficacy
